Measured values as given in ChEMBL document CHEMBL1949587 (Bioorg Med Chem, 2012).
In brackets after ≈: the same amount, converted by molar mass. Activity calls are given as the source filed them. No cut-off for these calls is given here.

What was measured:
HUVEC [1] = assay: Antiangiogenic activity in HUVEC assessed as inhibition of VEGF-induced cell proliferation after 4 days; assay type: functional, cell-based; conditions: Homo sapiens, 96 h
Method in brief: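 HUVECs maintained in RPMI1640 with 10% FCS, 50 μg/mL heparin and ECGS, then seeded at 3000 cells/well in RPMI1640 with 5% FCS and 20 ng/mL VEGF, with compound at serially diluted concentrations. Incubated at 37 °C, 5% CO₂. Read-out is Cell Counting Kit-8, absorbance at 450 nm. Inhibition = (1−T/C)×100 against untreated control.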

HCT-116 = assay: Antiproliferative activity against human HCT116 cells; assay type: cell-based
[2] = Clearance in mouse liver microsome at 5 uM after 60 mins by LC-MS/MS analysis; assay type: ADME; conditions: liver microsomes, read-out: CLH
Method in brief: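 Test compound at 5 µM incubated with mouse liver microsomes, 1.0 mg protein/mL, in 50 mM potassium phosphate pH 7.4 at 37 °C. Started by adding NADPH generating system (glucose 6-phosphate 3.2 mM, β-NADP 2.6 mM, MgCl2 6.5 mM). Substrate depletion measured against internal standard. Intrinsic clearance is the first-order decay constant normalized to protein.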

[3] = Solubility of the compound in fasted state simulated intestinal fluid at 10 mM after 2 hrs by HPLC-UV analysis; assay type: physicochemical
Method in brief: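 Triplicate samples made from 10 mM DMSO stocks. DMSO evaporated (1 h), residue dissolved in FaSSIF and shaken 2 h. Solutions filtered, filtrate analysed by UV or HPLC-UV against a four-point calibration curve from the stocks. Result in µg/mL.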

HUVEC [4] = assay: Selectivity ratio of IC50 for human HCT116 cells to IC50 for HUVEC cells
[5] = target: Vascular endothelial growth factor receptor 2 (Homo sapiens, UniProt P35968); assay: Inhibition of VEGFR2
Vascular endothelial growth factor receptor 2, sequence (P35968 whole entry): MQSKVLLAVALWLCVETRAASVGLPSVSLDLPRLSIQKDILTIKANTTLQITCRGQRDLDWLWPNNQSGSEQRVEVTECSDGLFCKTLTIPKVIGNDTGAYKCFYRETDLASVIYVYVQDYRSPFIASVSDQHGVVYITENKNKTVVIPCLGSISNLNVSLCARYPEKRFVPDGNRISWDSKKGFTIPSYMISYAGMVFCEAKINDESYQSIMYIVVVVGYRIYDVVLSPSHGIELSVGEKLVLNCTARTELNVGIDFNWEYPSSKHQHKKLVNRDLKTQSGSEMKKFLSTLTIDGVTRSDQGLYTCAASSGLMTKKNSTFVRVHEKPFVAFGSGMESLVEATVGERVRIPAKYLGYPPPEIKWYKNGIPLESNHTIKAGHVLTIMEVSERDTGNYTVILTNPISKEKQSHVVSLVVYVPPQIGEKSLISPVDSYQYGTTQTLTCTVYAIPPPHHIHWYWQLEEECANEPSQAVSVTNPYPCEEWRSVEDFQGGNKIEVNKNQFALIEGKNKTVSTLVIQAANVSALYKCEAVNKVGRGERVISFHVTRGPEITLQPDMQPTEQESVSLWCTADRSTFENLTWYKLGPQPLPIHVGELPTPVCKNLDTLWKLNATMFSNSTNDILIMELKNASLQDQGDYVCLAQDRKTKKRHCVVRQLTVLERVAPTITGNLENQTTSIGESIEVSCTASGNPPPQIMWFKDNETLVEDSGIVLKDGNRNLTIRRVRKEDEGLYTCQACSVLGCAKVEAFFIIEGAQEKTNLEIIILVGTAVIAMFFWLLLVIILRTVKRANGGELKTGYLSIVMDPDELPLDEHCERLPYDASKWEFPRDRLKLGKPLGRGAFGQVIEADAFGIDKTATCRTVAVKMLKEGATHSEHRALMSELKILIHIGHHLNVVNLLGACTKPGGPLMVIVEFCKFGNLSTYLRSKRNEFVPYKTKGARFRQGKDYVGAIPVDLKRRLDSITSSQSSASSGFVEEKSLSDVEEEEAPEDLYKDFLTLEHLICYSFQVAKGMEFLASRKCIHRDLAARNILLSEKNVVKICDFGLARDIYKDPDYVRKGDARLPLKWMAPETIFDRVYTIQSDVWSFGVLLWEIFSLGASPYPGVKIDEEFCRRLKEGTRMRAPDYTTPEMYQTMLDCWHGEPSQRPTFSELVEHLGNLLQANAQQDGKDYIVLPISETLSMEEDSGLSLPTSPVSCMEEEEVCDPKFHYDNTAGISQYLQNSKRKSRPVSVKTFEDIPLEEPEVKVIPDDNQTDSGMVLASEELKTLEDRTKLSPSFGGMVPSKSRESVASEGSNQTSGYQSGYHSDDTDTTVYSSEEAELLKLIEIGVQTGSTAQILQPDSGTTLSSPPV

Calu-6 [6] = assay: Antitumor activity against human Calu6 cells xenografted in BALB/c mouse assessed as tumor growth inhibition at 600 mg/kg, po for 11 days relative to control; assay type: functional; conditions: Calu-6, 264 h, read-out: TGI
Method in brief: (§1)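 Calu-6 cells in Hanks' balanced salt solution implanted s.c. in the flank of female Balb/c nude mice, 5.0×10⁶ per mouse. Oral dosing once daily for 11 days, starting at tumor volume 150 mm³. Volume = 1/2 × long × short². Tumor growth inhibition taken from change in volume of the treated group against change in controls.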

Calu-6 [7] = assay: Antiangiogenic activity in human Calu6 cells xenografted in BALB/c mouse assessed as microvessel density reduction at 300 mg/kg, po after 11 days by immunohistochemical staining method; assay type: functional; design: scale not given: the % may be the effect or the level left
Method in brief: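 Female Balb/c nude mice given Calu-6 cells s.c. in the flank, 5.0×10⁶ cells per mouse. Dosing was oral, once daily for 11 days, starting once tumors reached 150 mm³. Tumors taken 24 h after the last dose and frozen-sectioned from the mid-portion. Vessels stained with anti-mouse CD31 and counted by image analysis. Density decrease expressed against control.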

Calu-6 [8] = assay: Antitumor activity against human Calu6 cells xenografted in BALB/c mouse assessed as tumor growth inhibition at 80 mg/kg, po qd for 11 days; assay type: functional, organism-based; design: dose 80 mg/kg
Method in brief: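 Female Balb/c nude mice carried s.c. flank Calu-6 xenografts, 5.0×10⁶ cells in Hanks' solution. At 200 mm³, mice were randomized into 4 groups (n = 5): vehicle, 150 mg/kg, sunitinib 80 mg/kg, or both. Each group dosed orally once daily for 11 days. Volume = 1/2 × long × short². Inhibition from volume change against control.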

[9] = Toxicity in human Calu6 cells xenografted po dosed BALB/c mouse assessed as body weight change administered qd for 11 days; conditions: in vivo
Calu-6 [10] = assay: Antitumor activity against human Calu6 cells xenografted in BALB/c mouse assessed as tumor growth inhibition at 300 mg/kg, po for 11 days relative to control; assay type: functional; conditions: Calu-6, 264 h, read-out: TGI; method in brief: as §1
[11] = Lipophilicity, log D of the compound at pH 7; assay type: physicochemical; conditions: buffer
[12] = dose 600 mg/kg, in the assay text read “600 mg/kg” for “300 mg/kg”

IC50 (HCT-116)	microsomal CLint at 5 µM [2]	Compound	IC50 (HUVEC [1])	Ratio IC50 (HUVEC [4])	also measured
12 µM	10 µL/min/mg	COc1ccc(C(=O)NCC(O)CO)cc1/C=C/c1ccc(Cl)cc1 (stereo not given)	0.4 µM		solubility at 2 h, 10000 µM [3]: 317 µg/mL (≈ 876 µM)
> 10 µM		COc1ccc(C(N)=O)cc1/C=C/c1ccc(Cl)cc1F	1.7 µM	>5.9	
36 µM		COc1ccc(C(N)=O)cc1/C=C/c1ccccc1	2.4 µM	15	
15 µM		COc1ccc(C(N)=O)cc1/C=C/c1cccc(Cl)c1	24 µM	0.6	
24 µM		COc1ccc(C(N)=O)cc1/C=C/c1ccc(F)cc1	2.1 µM	11	
> 50 µM	16 µL/min/mg	COc1ccc(C(N)=O)cc1C(=O)Nc1ccc(Cl)cc1	5.5 µM	>9	solubility at 2 h, 10000 µM [3]: 5 µg/mL (≈ 16.4 µM)
23 µM		COc1ccc(C(N)=O)cc1/C=C/c1cccc(C)c1	3.9 µM	5.9	
17 µM	73 µL/min/mg	COc1ccc(C(=O)NCCO)cc1/C=C/c1ccc(Cl)cc1	0.91 µM	19	solubility at 2 h, 10000 µM [3]: 16 µg/mL (≈ 48.2 µM)
1.7 µM	123 µL/min/mg	CCOc1ccc(C(N)=O)cc1/C=C/c1ccc(Cl)cc1	0.19 µM	8.9	solubility at 2 h, 10000 µM [3]: 10 µg/mL (≈ 33.1 µM)
> 50 µM		COc1ccccc1/C=C/c1cc(C(N)=O)ccc1OC	5.7 µM	>8.8	
> 50 µM	414 µL/min/mg	COc1ccc(C(N)=O)cc1COc1ccc(Cl)c(C)c1	0.64 µM	>78	IC50 [5]: > 50 µM; inhibition in vivo at 600 mg/kg (Calu-6 [6]): 14%; Activity (Calu-6 [7]; [12]): 0%
		CCN(CC)CCNC(=O)c1c(C)[nH]c(/C=C2\C(=O)Nc3ccc(F)cc32)c1C [SUNITINIB]			TGI (Calu-6 [8]): Active; MTD at 264 h [9]: 80 mg/kg
35 µM		COc1ccc(C(=O)N(C)C)cc1/C=C/c1ccc(Cl)cc1	2.5 µM	14	
> 50 µM	97 µL/min/mg	COc1ccc(C(N)=O)cc1COc1ccc(Cl)cc1	0.66 µM	>75	IC50 [5]: > 50 µM; inhibition in vivo at 600 mg/kg (Calu-6 [6]): 62%; Activity (Calu-6 [7]; [12]): 27%
22 µM		COc1ccc(C(N)=O)cc1/C=C/c1ccc([N+](=O)[O-])cc1	4.7 µM	4.7	
22 µM		COc1ccc(C(N)=O)cc1/C=C/c1ccc(Br)cc1	0.56 µM	39	
> 50 µM	83 µL/min/mg	CCCOc1ccc(C(N)=O)cc1/C=C/c1ccc(Cl)cc1	1.3 µM	38	solubility at 2 h, 10000 µM [3]: 4 µg/mL (≈ 12.7 µM)
> 50 µM		COc1ccc(C(N)=O)cc1/C=C/c1cccc(F)c1	8.3 µM	>6	
20 µM		COc1ccc(C(N)=O)cc1/C=C/c1ccc(C(C)(C)C)cc1	0.37 µM	54	
24 µM		COc1ccc(C(C)=O)cc1COc1cccc(C)c1	2.8 µM	8.6	
45 µM		Cc1cc(OCc2cccc(C#N)c2)ccc1Cl	11 µM	4.1	
11 µM		COc1ccc(C(N)=O)cc1/C=C/c1ccccc1C	2.3 µM	4.8	
> 50 µM		COc1ccc(C(=O)O)cc1COc1ccc(Cl)c(C)c1	> 50 µM		

IC50 (HCT-116)	microsomal CLint at 5 µM [2]	Compound	IC50 (HUVEC [1])	Ratio IC50 (HUVEC [4])	also measured
14 µM	8 µL/min/mg	COc1ccc(C(=O)NC(CO)CO)cc1/C=C/c1ccc(Cl)cc1	1.5 µM	9.3	solubility at 2 h, 10000 µM [3]: 251 µg/mL (≈ 694 µM)
15 µM	187 µL/min/mg	CCNC(=O)c1ccc(OC)c(/C=C/c2ccc(Cl)cc2)c1	0.16 µM	94	solubility at 2 h, 10000 µM [3]: 9 µg/mL (≈ 28.5 µM)
> 50 µM		COc1ccc(C(N)=O)cc1/C=C/c1ccc(Cl)cc1Cl	2.6 µM	>19	
16 µM	331 µL/min/mg	CNC(=O)c1ccc(OC)c(/C=C/c2ccc(Cl)cc2)c1	0.19 µM	84	solubility at 2 h, 10000 µM [3]: 24 µg/mL (≈ 79.5 µM)
34 µM		COc1ccc(C(C)=O)cc1COc1ccc(Cl)c(C)c1	1.3 µM	26	IC50 [5]: > 50 µM; inhibition in vivo at 600 mg/kg (Calu-6 [6]): 34%; Activity (Calu-6 [7]; [12]): 15%
36 µM		COc1ccc(C(N)=O)cc1/C=C/c1ccccc1OC(F)(F)F	8.9 µM	4	
4.9 µM	288 µL/min/mg	CN(C)CCOc1ccc(C(N)=O)cc1/C=C/c1ccc(Cl)cc1	8.4 µM	0.6	solubility at 2 h, 10000 µM [3]: 109 µg/mL (≈ 316 µM)
19 µM		COc1ccc(C(N)=O)cc1/C=C/c1cccc(C#N)c1	49 µM	0.4	
7.1 µM	110 µL/min/mg	COc1ccc(C(N)=O)cc1/C=C/c1ccc(Cl)cc1	0.087 µM	82	inhibition in vivo at 300 mg/kg (Calu-6 [10]): 71%; logD [11]: 4; IC50 [5]: > 50 µM; solubility at 2 h, 10000 µM [3]: 16 µg/mL (≈ 55.6 µM); Activity (Calu-6 [7]; dose 300 mg/kg): 60%
7.5 µM	251 µL/min/mg	CN1CCN(CCOc2ccc(C(N)=O)cc2/C=C/c2ccc(Cl)cc2)CC1	9.5 µM	0.8	solubility at 2 h, 10000 µM [3]: 164 µg/mL (≈ 410 µM)
43 µM		CCc1ccc(OC)c(COc2ccc(Cl)c(C)c2)c1	40 µM	1.1	
29 µM	544 µL/min/mg	COc1ccc(C(N)=O)cc1/C=C\c1ccc(Cl)cc1	2.9 µM	10	solubility at 2 h, 10000 µM [3]: 137 µg/mL (≈ 476 µM)
23 µM		COC(=O)c1ccc(OC)c(COc2ccc(Cl)c(C)c2)c1	2.3 µM	10	
48 µM		COc1ccc(C(N)=O)cc1/C=C/c1ccc(C)cc1	1.6 µM	30	
26 µM		COc1ccc(C(N)=O)cc1/C=C/c1ccccc1F	2 µM	13	
35 µM		COc1ccc(C(N)=O)cc1/C=C/c1ccc(C(F)(F)F)cc1	0.88 µM	40	
> 50 µM		COc1ccc(C(N)=O)cc1/C=C/c1ccccc1Cl	23 µM	2.2	
19 µM		COc1ccc(/C=C/c2cc(C(N)=O)ccc2OC)cc1	8.8 µM	2.2	
11 µM		COc1ccc(C(N)=O)cc1/C=C/c1ccc(Cl)c(Cl)c1	0.56 µM	20	
16 µM		COc1ccc(C(N)=O)cc1/C=C/c1ccc(C#N)cc1	3.1 µM	5.2	
38 µM	247 µL/min/mg	NC(=O)c1ccc(OCCOCCO)c(/C=C/c2ccc(Cl)cc2)c1	11 µM		solubility at 2 h, 10000 µM [3]: 74 µg/mL (≈ 205 µM)
> 50 µM		COc1ccc(C#N)cc1COc1ccc(Cl)c(C)c1	1.5 µM	>33	
39 µM		COc1ccc(C(C)=O)cc1COc1ccc(Cl)cc1	1.2 µM	33	
